# Activity calls are given as the source filed them. No cut-off for these calls is given here.
# What was measured:
# HCT-116 [1] = test: Cytotoxicity against human HCT116 cells expressing p53 assessed as reduction in cell viability at 50 uM from 24 to 48 hrs by MTT assay; type: functional, cell-based
# Summary of the method: (§1)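 p53-positive HCT116 cells kept in McCoy's 5A with 10% FCS at 37 °C and 5% CO2. Seeded at 1 x 10^4 per well and incubated overnight. Treated at 12.5–200 µM, DMSO-dissolved, for 8, 24 or 48 h, with 0.05% DMSO control. MTT (5 mg/ml) added for the final 1 h at 37 °C. Formazan dissolved in SDS/DMSO/acetic acid and absorbance read at 595 nm. Means ± SD, n = 3.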
# HCT-116 [2] = test: Induction of apoptosis in human HCT116 cells assessed as PARP cleavage at 50 uM from 24 to 48 hrs by Western blotting; type: functional, cell-based
# Summary of the method: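 HCT116 cells (McCoy's 5A, 10% FCS, 37 °C, 5% CO2) exposed to 50 µM compound (DMSO stock; 0.05% DMSO control) for 24, 48 and 72 h. Total extract in RIPA buffer with protease inhibitors, 75 µg protein run on 7.5% SDS-PAGE, blotted to PVDF. Anti-PARP 1:1000 overnight at 4 °C. 116 kDa full-length and 89 kDa cleaved bands scored. Nucleolin as loading control.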
# HCT-116 [3] = test: Cytotoxicity against human HCT116 cells expressing p53 assessed as reduction in cell viability after 24 hrs by MTT assay; type: functional, cell-based; summary of the method: as §1
# HCT-116 [4] = test: Cytotoxicity against human HCT116 cells expressing p53 assessed as reduction in cell viability at 100 to 200 uM after 24 hrs by MTT assay; type: functional, cell-based; summary of the method: as §1
# HCT-116 [5] = test: Cytotoxicity against human HCT116 cells expressing p53 assessed as cell viability at 50 uM after 48 hrs by MTT assay; type: functional; details: HCT-116, 48 h, read-out: Activity; summary of the method: as §1
# HCT-116 [6] = test: Induction of apoptosis in human HCT116 cells assessed as PARP cleavage at 50 uM from 24 to 72 hrs by Western blotting; type: functional, cell-based
# Summary of the method: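 HCT116 cells exposed to 50 µM for 24, 48 and 72 h, with 0.05% DMSO control. RIPA lysates (75 µg) run on 7.5% SDS-PAGE and transferred to PVDF. Anti-PARP blot, with nucleolin as loading control. Cleavage read as the 116 kDa band converting to 89 kDa.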
# HCT-116 [7] = test: Cytotoxicity against human HCT116 cells expressing p53 assessed as reduction in cell viability at 25 uM after 24 hrs by MTT assay; type: functional; summary of the method: as §1
# HCT-116 [8] = test: Cytotoxicity against human HCT116 cells expressing p53 assessed as reduction in cell viability at 50 uM by MTT assay; type: functional, cell-based; details: TDE = time-dependent effect; summary of the method: as §1
# [9] = molecular target: T1, M-phase inducer phosphatase 3 (Homo sapiens) (UniProt P30307); test: Inhibition of recombinant human GST-tagged cdc25C phosphatase activity using 3-O-methyl fluorescein phosphate at 100 uM
# T1 sequence (whole entry): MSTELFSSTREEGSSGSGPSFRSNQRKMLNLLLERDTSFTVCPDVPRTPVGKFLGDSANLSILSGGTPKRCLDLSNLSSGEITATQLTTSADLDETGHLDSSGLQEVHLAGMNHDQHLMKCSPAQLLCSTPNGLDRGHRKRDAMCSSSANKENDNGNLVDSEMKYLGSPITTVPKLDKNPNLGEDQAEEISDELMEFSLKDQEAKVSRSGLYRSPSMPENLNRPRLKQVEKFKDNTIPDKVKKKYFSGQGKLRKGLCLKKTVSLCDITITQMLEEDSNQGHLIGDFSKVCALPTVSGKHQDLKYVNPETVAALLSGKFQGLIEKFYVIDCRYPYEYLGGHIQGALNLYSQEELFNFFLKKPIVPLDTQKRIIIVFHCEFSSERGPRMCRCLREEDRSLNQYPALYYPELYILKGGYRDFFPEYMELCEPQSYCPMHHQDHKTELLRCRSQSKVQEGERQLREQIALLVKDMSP
# Summary of the method: (§2)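 Test concentration 100 µM. Fluorescence (ex 475 / em 510 nm) read every 20 min for 2 h at 30 °C. Residual activity expressed relative to DMSO set at 100%.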
# HCT-116 [10] = test: Induction of apoptosis in human HCT116 cells assessed as increase in gammaH2AX level at 50 uM from 24 to 72 hrs by Western blotting; type: functional, cell-based
# HCT-116 [11] = test: Induction of apoptosis in human HCT116 cells assessed as increase in p53 level at 50 uM from 8 to 48 hrs by Western blotting; type: functional, cell-based
# Summary of the method: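 HCT116 cells exposed to 50 µM for 8, 24 and 48 h, with 0.05% DMSO control. Lysates run on SDS-PAGE and blotted with anti-p53 (DO-1) at 1:1000 for 1 h at room temperature. GAPDH used as loading control.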
# HCT-116 [12] = test: Cytotoxicity against human HCT116 cells expressing p53 assessed as reduction in cell viability at 50 uM after 24 hrs by MTT assay; type: functional; summary of the method: as §1
# [13] = molecular target: T2, M-phase inducer phosphatase 1 (Homo sapiens) (UniProt P30304); test: Inhibition of recombinant human GST-tagged cdc25A phosphatase activity using 3-O-methyl fluorescein phosphate at 100 uM; summary of the method: as §2
# T2 sequence (whole entry): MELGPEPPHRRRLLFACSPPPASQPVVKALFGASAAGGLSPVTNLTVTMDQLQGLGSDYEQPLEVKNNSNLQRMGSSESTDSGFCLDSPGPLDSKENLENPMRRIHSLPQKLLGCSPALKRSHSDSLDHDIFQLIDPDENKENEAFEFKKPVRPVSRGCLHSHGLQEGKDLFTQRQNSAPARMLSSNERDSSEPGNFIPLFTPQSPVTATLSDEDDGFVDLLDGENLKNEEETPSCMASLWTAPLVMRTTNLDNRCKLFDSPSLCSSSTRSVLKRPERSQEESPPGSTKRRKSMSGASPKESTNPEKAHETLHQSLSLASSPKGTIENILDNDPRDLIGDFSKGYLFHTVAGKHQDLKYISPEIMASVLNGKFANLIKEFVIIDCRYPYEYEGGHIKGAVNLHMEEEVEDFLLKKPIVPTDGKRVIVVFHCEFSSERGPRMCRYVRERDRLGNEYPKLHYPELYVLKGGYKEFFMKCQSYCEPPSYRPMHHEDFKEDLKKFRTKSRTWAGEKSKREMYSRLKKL
# HCT-116 [14] = test: Induction of apoptosis in human HCT116 cells assessed as increase in caspase 3/7 activation at 50 uM from 24 to 48 hrs by Western blotting; type: functional, cell-based
# Summary of the method: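 HCT116 cells treated with 0 or 50 µM for 24 and 48 h. Lysed on ice in Tris/MgCl2/NP-40/DTT buffer. Separated on 12.5% SDS-PAGE and probed with caspase 3 antibody for full-length protein and cleavage products. Representative of at least 3 blots.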
# HCT-116 [15] = test: Induction of apoptosis in human HCT116 cells assessed as decrease in cdc25C level at 50 uM by Western blotting; type: functional, cell-based; details: TDE = time-dependent effect
# HCT-116 [16] = test: Cell cycle arrest in human HCT116 cells assessed as accumulation at S phase at 50 uM after 24 hrs using propidium iodide staining by cytofluorometry (reference value: 4.91%); type: functional
# HCT-116 [17] = test: Induction of apoptosis in human HCT116 cells assessed as decrease in bcl-2 level by Western blotting; type: functional, cell-based; details: TDE = time-dependent effect
# Summary of the method: (§3)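 HCT116 cells left untreated or exposed for 0.5–24 h. 50 µg protein separated on 12.5% SDS-PAGE and transferred to PVDF. bcl-2, bax or cytochrome c antibodies applied at 1:1000 overnight at 4 °C, with GAPDH loading control. For cytochrome c, cytosolic extracts were made by snap-freezing PBS-resuspended cells and clearing at 12500×g.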
# HCT-116 [18] = test: Cell cycle arrest in human HCT116 cells assessed as accumulation at G1 phase at 25 uM after 24 hrs using propidium iodide staining by cytofluorometry (reference value: 62.34%); type: functional
# HCT-116 [19] = test: Cell cycle arrest in human HCT116 cells assessed as accumulation at subG1 phase at 25 uM after 24 hrs using propidium iodide staining by cytofluorometry (reference value: 1.8%); type: functional
# HCT-116 [20] = test: Induction of apoptosis in NAC treated human HCT116 cells assessed as PARP cleavage at 50 uM treated 0.5 hrs before NAC challenge measured after 24 to 72 hrs by Western blotting; type: functional, cell-based
# Summary of the method: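 HCT116 cells pretreated with 5 mM NAC (water stock) for 0.5 h, then exposed to 50 µM for 24, 48 and 72 h. Cells lysed in RIPA with protease inhibitors. 75 µg protein run on 7.5% SDS-PAGE and blotted to PVDF. PARP probed at 1:1000 overnight at 4 °C. Nucleolin or GAPDH used as loading control.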
# HCT-116 [21] = test: Cell cycle arrest in human HCT116 cells assessed as accumulation at S phase at 25 uM after 24 hrs using propidium iodide staining by cytofluorometry (reference value: 4.91%); type: functional
# HCT-116 [22] = test: Cell cycle arrest in human HCT116 cells assessed as accumulation at subG1 phase at 50 uM after 24 hrs using propidium iodide staining by cytofluorometry (reference value: 1.8%); type: functional
# HCT-116 [23] = test: Induction of apoptosis in human HCT116 cells assessed as increase in bax level by Western blotting; type: functional, cell-based; details: TDE = time-dependent effect; summary of the method: as §3
# HCT-116 [24] = test: Cell cycle arrest in human HCT116 cells assessed as accumulation at G2/M phase at 50 uM after 24 hrs using propidium iodide staining by cytofluorometry (reference value: 23.45%); type: functional
# HCT-116 [25] = test: Induction of apoptosis in human HCT116 cells assessed as increase in release of cytochrome C into cytosol by Western blotting; type: functional, cell-based; summary of the method: as §3
# HCT-116 [26] = test: Cell cycle arrest in human HCT116 cells assessed as accumulation at G1 phase at 50 uM after 24 hrs using propidium iodide staining by cytofluorometry (reference value: 62.34%); type: functional
# HCT-116 [27] = test: Cell cycle arrest in human HCT116 cells assessed as accumulation at G2/M phase at 25 uM after 24 hrs using propidium iodide staining by cytofluorometry (reference value: 23.45%); type: functional
# LNCaP = test: Induction of apoptosis in human LNCAP cells assessed as increase in caspase 3/7 activation at 20 ug/ml after 24 hrs by Western blotting; type: functional, cell-based
# Summary of the method: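 LNCaP cells grown in RPMI 1640 with 10% FCS, then treated with 20 µg/ml doxorubicin (water stock) for 24 h or left untreated. Lysates run on 12.5% SDS-PAGE and probed for full-length and cleaved caspase 3.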
Structure (SMILES),Activity (HCT-116 [1]),Activity (HCT-116 [2]),Activity (HCT-116 [3]),Activity (HCT-116 [4]),viability at 50 µM (HCT-116 [5]) [%],Activity (HCT-116 [6]),Activity (HCT-116 [7]) [%],Activity (HCT-116 [8]),inhibition [9],Activity (HCT-116 [10]),Activity (HCT-116 [11]),Activity (HCT-116 [12]) [%],inhibition [13],also measured
C=CCSSCC=C,Active,Active,–,–,–,–,–,–,–,–,–,–,–,–
COc1ccc2c(CSSCc3cc(=O)oc4cc(OC)ccc34)cc(=O)oc2c1,Active,Active,Dose-dependent effect,Active,20,Active,30,tde,Active,Active,Active,50,Active,–
C=CCSSSSCC=C,Active,–,–,–,–,–,–,–,–,–,–,–,–,–
COc1ccc2c(CSSSCc3cc(=O)oc4cc(OC)ccc34)cc(=O)oc2c1,–,–,Dose-dependent effect,Active,20,Active,22,tde,Active,Active,Active,50,Active,Activity (HCT-116 [14]): Active; Activity (HCT-116 [15]): tde; Activity (HCT-116 [16]): 3.9%; Activity (HCT-116 [17]): tde; Activity (HCT-116 [18]): 14.33%; Activity (HCT-116 [19]): 12.28%; Activity (HCT-116 [20]): inactive; Activity (HCT-116 [21]): 4.61%; Activity (HCT-116 [22]): 10.43%; Activity (HCT-116 [23]): tde; Activity (HCT-116 [24]): 63.19%; Activity (HCT-116 [25]): Active; Activity (HCT-116 [26]): 13.59%; Activity (HCT-116 [27]): 66.07%
COc1cccc2c1C(=O)c1c(O)c3c(c(O)c1C2=O)C[C@@](O)(C(=O)CO)C[C@@H]3O[C@H]1C[C@H](N)[C@H](O)[C@H](C)O1,–,–,–,–,–,–,–,–,–,–,–,–,–,Activity (LNCaP): Active
COc1cc(N(C)C)cc(CN(C)CCc2ccc([N+](=O)[O-])cc2)c1O,–,–,–,–,–,–,–,–,Active,–,–,–,Active,–

# From ChEMBL document CHEMBL1944542, “Coumarin polysulfides inhibit cell growth and induce apoptosis in HCT116 colon cancer cells” (2012)
